Reference: ChEMBL document CHEMBL3734708, “Synthesis, cytotoxicity and antiviral evaluation of new series of imidazo[4,5-g]quinoline and pyrido[2,3-g]quinoxalinone derivatives” (Eur J Med Chem, 2015)

Key:
Coxsackievirus B5 = assay: Antiviral activity against CVB-5 virus Faulkner ATCC VR-185 infected in african green monkey Vero-76 cells after 3 days by plaque reduction assay; type: functional, organism-based; conditions: Enterovirus B, Faulkner ATCC VR-185, Vero 76, 72 h
Vaccinia virus = assay: Antiviral activity against VV Elstree ATCC VR-1549 infected in african green monkey Vero-76 cells after 3 days by plaque reduction assay; type: functional, organism-based; conditions: Orthopoxvirus vaccinia, Elstree ATCC VR-1549, Vero 76, 72 h
[1] = Cytotoxicity against human MT4 cells assessed as reduction in cell proliferation after 96 hrs by MTT assay; type: cell-based
Summary of the method: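 MT-4 cells in exponential growth seeded at 1 × 10^5 cells/mL in RPMI-1640 with 10% FBS and penicillin/streptomycin. Cultured with serial compound dilutions at 37 °C, 5% CO2. MTT viability after 96 h. CC50 by linear regression against untreated controls. Mean of three independent determinations.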

[2] = system: Human immunodeficiency virus 1; assay: Antiviral activity against HIV-1 3B infected in human MT4 cells assessed as protection against virus-induced cytopathic effect after 4 days by MTT assay; type: functional, organism-based; conditions: Human immunodeficiency virus 1, 3B, MT4, 96 h
Summary of the method: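 MT-4 cells (1 × 10^4/well in RPMI) with or without serial compound dilutions, infected with HIV-1 at 100 CCID50 (m.o.i. 0.01). After 4 days at 37 °C, protection from cytopathogenicity read by MTT. EC50 by linear regression versus untreated controls; mean of three independent determinations.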

[3] = Cytotoxicity against MDBK cells assessed as reduction in cell viability after 72 hrs by MTT assay; type: cell-based, Bos taurus; conditions: cattle
Summary of the method: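 MDBK cells seeded at 6 × 10^5 cells/mL in MEM-E with L-glutamine, 1 mM sodium pyruvate, kanamycin and 10% horse serum. Mock-infected cultures held with serial compound dilutions at 37 °C, 5% CO2. MTT viability read after 72 h. 50% cytotoxic concentration from linear regression as % of untreated controls. Three independent determinations.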

[4] = system: Bovine viral diarrhea virus 1; assay: Antiviral activity against BVDV NADL ATCC VR-534 infected in MDBK cells assessed as protection against virus-induced cytopathic effect after 3 or 4 days by MTT assay; type: functional, organism-based; conditions: Bovine viral diarrhea virus isolates and strains, NADL ATCC VR-534, MDBK
Summary of the method: (§1)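 BHK-21 (YFV, Reo-1) or MDBK (BVDV) cells seeded at 5 × 10^4 or 3 × 10^4 cells/well and grown overnight to confluence. Monolayers infected at m.o.i. 0.01 in maintenance medium (MEM-Earle, 0.5% inactivated FBS). Serial compound dilutions added 2 h after infection; 37 °C for 3-4 days. Viability read by MTT. EC50 by linear regression versus untreated controls; mean of three determinations.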

[5] = Cytotoxicity against BHK21 cells assessed as reduction in cell viability after 72 hrs by MTT assay; type: cell-based, Mesocricetus auratus, BHK-21; conditions: hamster
Summary of the method: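 BHK cells seeded at 1 × 10^6 cells/mL in MEM-E with L-glutamine, 1 mM sodium pyruvate, kanamycin and 10% FBS. Mock-infected cells exposed to serial dilutions of compound at 37 °C, 5% CO2, run in parallel with the antiviral assays. Viability by MTT at 72 h. CC50 by linear regression vs untreated controls. Mean of three independent determinations.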

Yellow fever virus = assay: Antiviral activity against YFV 17-D vaccine (Stamaril Pasteur J07B01) infected in BHK21 cells assessed as protection against virus-induced cytopathic effect after 3 or 4 days by MTT assay; type: functional, organism-based; conditions: BHK-21; summary of the method: as §1
[6] = system: Mammalian orthoreovirus 1; assay: Antiviral activity against Reovirus 1 ATCC VR- 214 infected in BHK21 cells assessed as protection against virus-induced cytopathic effect after 3 or 4 days by MTT assay; type: functional, cell-based; conditions: Mammalian orthoreovirus 1, ATCC VR- 214, BHK-21; summary of the method: as §1
[7] = Cytotoxicity against african green monkey Vero 76 cells assessed as reduction in cell viability after 48 to 96 hrs by MTT assay; type: cell-based; conditions: chlorocebus sabaeus
Summary of the method: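 Vero-76 cells plated at 4 × 10^5 cells/mL in D-MEM with L-glutamine, kanamycin and 10% FBS. Incubated with serial dilutions of test compounds at 37 °C, 5% CO2 for 48-96 h. Viability by MTT. CC50 by linear regression relative to untreated cells. Mean of three independent runs.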

[8] = system: Human poliovirus 1 strain Sabin; assay: Antiviral activity against Human poliovirus 1 strain Sabin 1 virus infected in african green monkey Vero-76 cells after 2 days by plaque reduction assay; type: functional, organism-based; conditions: Enterovirus C, 1, Vero 76, 48 h
[9] = system: Respiratory syncytial virus; assay: Antiviral activity against RSVA2 ATCC VR-1540 infected in african green monkey Vero-76 cells after 5 days by plaque reduction assay; type: functional, organism-based; conditions: human respiratory syncytial virus, A2 ATCC VR-1540, Vero 76, 120 h
[10] = system: Vesicular stomatitis virus; assay: Antiviral activity against VSV Indiana ATCC VR-158 infected in african green monkey Vero-76 cells after 2 days by plaque reduction assay; type: functional, organism-based; conditions: Indiana ATCC VR-158, Vero 76, 48 h
Human alphaherpesvirus 1 = assay: Antiviral activity against HSV-1 KOS ATCC VR- 1493 infected in african green monkey Vero-76 cells after 3 days by plaque reduction assay; type: functional, organism-based; conditions: Human alphaherpesvirus 1, KOS ATCC VR1493, Vero 76, 72 h

Row | Structure (SMILES) | EC50 (Coxsackievirus B5) | EC50 (Vaccinia virus) | CC50 at 96 h [1] | EC50 [2] | CC50 at 72 h [3] | EC50 [4] | CC50 at 72 h [5] | EC50 (Yellow fever virus) | EC50 [6] | CC50 [7] | EC50 [8] | EC50 [9] | EC50 [10] | EC50 (Human alphaherpesvirus 1)
1 | Nc1ccn(C[C@@H](CO)OCP(=O)(O)O)c(=O)n1 [CIDOFOVIR] | > 100 µM | 19 µM | – | – | – | – | – | – | – | – | – | – | – | –
2 | COc1nc2cc3cccnc3c(Cl)c2nc1C(C)C | > 100 µM | > 100 µM | > 100 µM | > 100 µM | > 100 µM | > 100 µM | > 100 µM | > 100 µM | > 100 µM | > 100 µM | > 100 µM | > 100 µM | > 100 µM | > 100 µM
3 | Cn1c(=O)c(Cc2ccccc2)nc2c(Cl)c3ncccc3cc21 | > 100 µM | > 100 µM | > 100 µM | > 100 µM | > 100 µM | 10 µM | > 100 µM | > 100 µM | > 100 µM | > 100 µM | > 100 µM | > 100 µM | > 100 µM | > 100 µM
4 | c1csc(-c2nc3cc4cccnc4cc3n2C2CCCCC2)c1 | > 15 µM | > 15 µM | 18 µM | > 18 µM | > 100 µM | 65 µM | 45 µM | > 45 µM | > 45 µM | 15 µM | > 15 µM | > 15 µM | > 15 µM | > 15 µM
5 | O=c1c(-c2cccs2)nc2cc3cccnc3c(Cl)c2n1C1CCCCC1 | > 100 µM | > 100 µM | > 100 µM | > 100 µM | > 100 µM | 15 µM | > 100 µM | > 100 µM | > 100 µM | > 100 µM | > 100 µM | > 100 µM | > 100 µM | > 100 µM
6 | C[C@@]1(O)[C@H](O)[C@@H](CO)O[C@H]1n1cnc2c(=O)[nH]c(N)nc21 [2'-B-METHYL-GUANOSINE] | – | – | – | – | > 100 µM | – | 1.1 µM | > 100 µM | 1.9 µM | – | – | – | – | –
7 | C#C[C@@]1(O)[C@H](O)[C@@H](CO)O[C@H]1n1ccc(N)nc1=O [2'-ETHYNYL-D-CYTIDINE] | > 100 µM | – | – | – | – | – | – | – | – | – | 27 µM | 23 µM | – | –
8 | c1ccc(-c2nc3cc4cccnc4cc3n2C2CCCCC2)cc1 | > 35 µM | > 35 µM | 50 µM | > 50 µM | > 100 µM | 29 µM | > 100 µM | > 100 µM | 67 µM | 35 µM | > 35 µM | > 35 µM | > 35 µM | > 35 µM
9 | CCCn1c(=O)c(-c2ccccc2)nc2cc3cccnc3c(Cl)c21 | 7 µM | > 50 µM | 40 µM | > 40 µM | 40 µM | 33 µM | > 100 µM | > 100 µM | > 100 µM | 50 µM | > 50 µM | > 50 µM | > 50 µM | > 50 µM
10 | CCOc1nc2cc3cccnc3c(Cl)c2nc1-c1ccccc1 | > 50 µM | > 50 µM | > 100 µM | > 100 µM | > 100 µM | 73 µM | > 100 µM | > 100 µM | > 100 µM | 50 µM | > 50 µM | > 50 µM | > 50 µM | > 50 µM
11 | COc1nc2cc3cccnc3c(Cl)c2nc1Cc1ccccc1 | > 100 µM | > 100 µM | > 100 µM | > 100 µM | > 100 µM | 6 µM | > 100 µM | > 100 µM | > 100 µM | > 100 µM | > 100 µM | > 100 µM | > 100 µM | > 100 µM
12 | O=c1cnn([C@@H]2O[C@H](CO)[C@@H](O)[C@H]2O)c(=O)[nH]1 [6-AZAURIDINE] | ≥ 12.5 µM | – | – | – | – | – | – | – | – | – | – | – | 1.2 µM | –
13 | COc1nc2cc3cccnc3c(Cl)c2nc1-c1ccccc1 | > 100 µM | > 100 µM | > 100 µM | > 100 µM | > 100 µM | 4 µM | > 100 µM | > 100 µM | 21 µM | > 100 µM | 73 µM | 9 µM | > 100 µM | > 100 µM
14 | O=c1c(Cc2ccccc2)nc2cc3cccnc3c(Cl)c2n1C1CCCCC1 | > 20 µM | > 20 µM | 34 µM | > 34 µM | > 100 µM | 5 µM | 20 µM | > 20 µM | > 20 µM | 20 µM | > 20 µM | > 20 µM | > 20 µM | > 20 µM
15 | Nc1nc2c(ncn2COCCO)c(=O)[nH]1 [ACYCLOVIR] | > 100 µM | – | – | – | – | – | – | – | – | – | – | – | – | –
16 | C[C@@]1(O)[C@H](O)[C@@H](CO)O[C@H]1n1ccc(N)nc1=O | – | – | – | – | – | – | – | – | > 100 µM | 16 µM | – | – | – | –
